Screening data deposited in PubChem by The Scripps Research Institute Molecular Screening Center.
M5 antag = antagonists of human muscarinic M5 receptor (CHRM5); CHO-hM5 cells, Fluo-8 calcium fluorescence, ACh EC80; inhibition, % at 3 µM; 0.59% of 360,000 active; AID 624040;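 active = inhibition above a per-plate cutoff, the mean of that plate's test compounds plus 3 SD, cut at about 27% in these data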;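 also: 0% = acetylcholine EC80 with DMSO and 100% = DMSO without agonist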
Target sequence (P08912 whole entry, looked up): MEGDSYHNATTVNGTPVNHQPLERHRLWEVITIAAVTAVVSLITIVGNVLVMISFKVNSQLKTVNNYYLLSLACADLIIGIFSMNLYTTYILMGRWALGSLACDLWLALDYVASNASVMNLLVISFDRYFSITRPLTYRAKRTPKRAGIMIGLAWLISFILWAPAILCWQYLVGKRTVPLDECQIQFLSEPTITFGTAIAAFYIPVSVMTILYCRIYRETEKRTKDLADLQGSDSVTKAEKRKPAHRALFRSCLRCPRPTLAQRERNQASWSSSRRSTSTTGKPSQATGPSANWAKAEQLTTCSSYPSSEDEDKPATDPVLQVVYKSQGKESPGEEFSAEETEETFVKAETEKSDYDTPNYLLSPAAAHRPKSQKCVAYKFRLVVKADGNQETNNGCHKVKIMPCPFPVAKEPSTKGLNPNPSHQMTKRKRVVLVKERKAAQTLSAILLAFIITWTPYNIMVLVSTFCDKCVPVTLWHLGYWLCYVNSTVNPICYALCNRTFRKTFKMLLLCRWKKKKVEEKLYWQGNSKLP
CHRM5 PAM = CHRM5 positive allosteric modulation; P08912; CHO-K1 hM5, Fluo-8 calcium, ACh EC20 PAM; 0% = ACh EC20, 100% = ACh EC100; activation, % at 3 µM; 0.3% of 360,000 active;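 active = activation above the run cutoff, the mean activation of all test compounds plus 3 SD, cut at about 18% in these data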
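System – CHO-K1 hM5 cells · Compound – 3 µM, single dose · Incubation – compound preincubation 140 s before EC20 acetylcholine addition · Technique – Fluo-8 calcium fluorescence · Measure – Max/basal fluorescence ratio as % of EC20–EC100 ACh window · Benchmarks – low control EC20 acetylcholine (0%), high control EC100 acetylcholine (100%) · Replication – singlicate, one well per test compound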
CHRM4 agonist = agonists of human muscarinic M4 receptor (CHRM4). 0.14% of 360,000 active. P08173. CHO-K1 hM4/Gqi5, Fluo-8 calcium fluorescence; vehicle 0%, full acetylcholine response 100%. activation, % at 3 µM. AID 624127;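 active = activation above the run mean over all test wells plus 3 SD, cut at about 32% in these data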;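 also: peak over basal fluorescence ratio per well then scaled between controls; 0% = DMSO wells and 100% = acetylcholine at EC100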
CHRM4 PAM = positive allosteric modulators of human muscarinic M4 receptor; activation, % at 3 µM; 0.4% of 360,000 active; P08173; AID 624126; CHO-K1 hM4/Gqi5, Fluo-8 calcium fluorescence, ACh EC20; 0% = ACh EC20, 100% = maximal ACh;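 active = activation above its plate's cutoff, the mean activation of sample wells plus 3 SD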
CHRM4 antagonist = antagonists of human muscarinic M4 receptor (CHRM4) | inhibition, % at 3 µM | 0.73% of 360,000 active | P08173 | CHO-hM4 cells, ACh EC80, Fluo-8 calcium fluorescence | AID 624125;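 active = inhibition above its plate's cutoff, the mean inhibition of sample wells plus 3 SD, cut at about 27% in these data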;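 also: 0% = acetylcholine EC80 with DMSO and 100% = DMSO without agonist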
M5 ag = agonists of human muscarinic M5 receptor (CHRM5). activation, % at 3 µM. AID 624037. 0.19% of 360,000 active. P08912. CHO-K1 hM5 cells, Fluo-8 calcium fluorescence; 0% DMSO wells, 100% maximal acetylcholine response;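 active = activation above the run's mean over test compounds plus 3 SD, cut at about 23% in these data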;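 also: signal is peak over basal fluorescence ratio across the kinetic read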
An asterisk follows results filed as active. The list is not random: actives were taken first. Their share in the collection is about 1.9%.

SMILES | M5 antag | CHRM5 PAM | CHRM4 agonist | CHRM4 PAM | CHRM4 antagonist | M5 ag
CCCn1c(=O)[nH]c(=O)c2c1nc(-c1cccs1)n2CCOC | 8 | 4 | 1 | 16 | -4 | 0
Cc1ccc(/C=N/N2CCN(Cc3cccc4ccccc34)CC2)o1 | -12 | 5 | -3 | 2 | 29* | -3
O/N=C/c1cccc[n+]1CCCCCC[n+]1ccccc1/C=N/O | 3 | 3 | 0 | -9 | 13 | -21
CC(C)c1cc(-c2cc(C(=O)NCc3ccccc3)on2)nc(NCC2CC2)n1 | 28* | 8 | 43* | -7 | 41* | 36*
CCc1nc2c(OCc3ccc(C(F)(F)F)cc3)cccn2c1N(C)C(=O)C(C)C | -1 | -1 | -1 | 2 | -1 | -3
O=c1c2ccccc2nc(/C=C/c2ccccc2)n1CCCO | 18 | -13 | 9 | -8 | -4 | -2
CSc1ccc(/C=N/NC(=O)CN2CCN(Cc3ccc(C)cc3)CC2)cc1 | -2 | 0 | 1 | -18 | 42* | -5
CCC(=O)OCCNc1cc(SCCC(=O)OC)c2nonc2c1[N+](=O)[O-] | 4 | -5 | 2 | 2 | -6 | -5
CC(C)(C)C(=O)NC(=S)NNC(=O)C(c1ccccc1)c1ccccc1 | 52* | -34 | 154* | -43 | 76* | 111*
Cc1ccccc1C(=O)NC1CCN(Cc2nnnn2C(C)(C)C)CC1 | -3 | 6 | 0 | -1 | 3 | 2
CC(CNC(=O)CCS(=O)(=O)c1cc2c(cc1Cl)NC(=O)CO2)c1ccccc1 (stereo unspecified) | -8 | 0 | 1 | 5 | -12 | 2
CCC(C)N(CCNC(=O)CC1Oc2ccc(C)cc2NC1=O)C1CCCCC1 (stereo unspecified) | 18 | -22 | 0 | -18 | 71* | -6
CC(C)C(=O)Nc1cc(=O)[nH]c2ncnn12 | -3 | 1 | 0 | 19* | -11 | -2
CC(=O)N1CCN(Cc2nc(C(c3ccccc3)c3ccccc3)no2)CC1 | 4 | -17 | 1 | -6 | 3 | -10
CC(=O)Nc1ccc(S(=O)(=O)CCC#N)cc1 | 10 | 40* | 1 | 7 | -7 | -5
O=C(CSc1ncnc2[nH]ncc12)Nc1nc(-c2ccc(F)c(F)c2)cs1 | 10 | -15 | 20 | -20 | 31* | 10
Cc1ccc(S(=O)(=O)CCC(=O)OCC(=O)NCCc2ccccc2)cc1 | -3 | 1 | 0 | 2 | 2 | 1
OC(COCc1ccc2c(c1)OCO2)CN1CCCCC1 (stereo unspecified) | 0 | 6 | 0 | 4 | -13 | -3
O=C1CCC2(CCCC2)c2ccccc21 | -6 | 0 | 0 | 0 | -14 | 0
COC(=O)CC1=Nc2ccccc2NC(=O)C1 | 6 | 0 | 0 | -1 | 0 | -5
Cc1ccc(NC(=O)C2=C(c3ccccc3)S(=O)(=O)CCS2(=O)=O)cc1 | 10 | -2 | 5 | 2 | 39* | -5
O=C(NNc1c2ccccc2nc2ccccc12)c1ccccc1O | 34* | -16 | 17 | -11 | 0 | -2
CCCCNC(=S)Nc1ccccc1Cc1ccccc1 | -6 | 23* | 1 | 0 | 1 | -5
COC(=O)[C@]1(Cc2ccccc2)N[C@H](c2ccc(SC3CCCCC3)c(OC)c2)[C@@H]2C(=O)N(C)C(=O)[C@@H]21 | 3 | 4 | 2 | 6 | 1 | -1
C[C@H](CO)N1C[C@H](C)[C@@H](CN(C)Cc2ccc(Oc3ccccc3)cc2)Oc2c(NC(=O)C3CC3)cccc2C1=O | 0 | -8 | 11 | -8 | 38* | -2
SMILES | M5 antag | CHRM5 PAM | CHRM4 agonist | CHRM4 PAM | CHRM4 antagonist | M5 ag
CCC1CCCCN1C(=O)C(=O)c1cn(CC(=O)N(CC)CC)c2ccccc12 (stereo unspecified) | 9 | -2 | 0 | -6 | 1 | -4
O=C(O)C1=C2C(=O)Nc3cccc(c32)C2(C1)C(=O)Nc1ccccc12 (stereo unspecified) | 0 | 0 | 1 | 1 | 1 | 1
COc1cccc2sc(Nc3nc(-c4ccccn4)cs3)nc12 | 30* | -36 | 9 | -9 | 37* | -5
CCOC(=O)C1CCCN(CCC(=O)Nc2ccc(Br)c(C)c2)C1 (stereo unspecified) | 11 | -10 | 5 | -7 | 2 | 0
Cc1ccc2c(Cl)c(C(=O)NCC(c3ccco3)N3CCCC3)sc2c1 (stereo unspecified) | 27* | -12 | -1 | -6 | 3 | -8
O=c1[nH]cc(S(=O)(=O)N2CCCc3ccccc32)c(=O)[nH]1 | -9 | 8 | 0 | 5 | -4 | 6
CC(C)C[C@@H](CN1CCC[C@H]1CN1C(=O)C(=O)NC[C@@H]1Cc1ccccc1)N1C[C@H](Cc2ccccc2)N(CC2CCCCCC2)C(=O)C1=O | 3 | -2 | -1 | 4 | -6 | -2
CCCCOCCCNc1ncnc2c1[nH]c1ccccc12 | 28* | -18 | 21 | -28 | 31* | 6
Cc1cc(C(=O)N2CCC2(C)C(=O)O)c(C)o1 (stereo unspecified) | -19 | 5 | 1 | 18* | -25 | 0
O=C(NNc1ccccc1)Nc1cc(Cl)ccc1Cl | 8 | 19* | 8 | -1 | -6 | 0
Cc1n[nH]c2ccccc2c1=O | 2 | 2 | 0 | 0 | -2 | 2
COc1ccc(NC(=O)c2cccc(N3C(=O)C4CCC(C)CC4C3=O)c2)c(OC)c1 (stereo unspecified) | 23 | -6 | 11 | -11 | 9 | -1
CCn1c(SCC(=O)c2cc(OC)ccc2OC)nnc1-c1ccncc1 | 1 | 4 | -1 | 2 | 10 | 2
CC1CCN(C(=O)CCCl)c2ccccc21 (stereo unspecified) | 9 | -3 | 0 | 0 | 1 | -2
Cc1sc2ncnc(NCC(O)c3ccc([N+](=O)[O-])cc3)c2c1C (stereo unspecified) | 36* | -14 | 20 | -9 | 13 | 5
CCOC(=O)c1c(-c2ccccc2)csc1NC(=O)/C(C#N)=C\c1ccc(O)c(OC)c1 | 17 | 12 | 3 | 1 | 1 | 31*
O=C(CCCC1=NS(=O)(=O)c2ccccc2N1)N1CCN(c2ccc(Cl)cc2)CC1 | 9 | -10 | 11 | -3 | -13 | 6
